The values below come from ChEMBL document CHEMBL1125825, “Hydrophobicity parameters for platinum complexes” (J Med Chem, 1991).

Data set [1] is described as follows: Partition coefficient (logP). The data set is classed as physicochemical. The following applies: octanol/water. In short, it runs like this: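 Octanol/water shake-flask partitioning used equal phase volumes shaken at 300 agitations/min at 37 °C. Phases were separated at various times, and Pt in each phase was measured by graphite-furnace atomic absorption. P is the octanol Pt concentration divided by the aqueous Pt concentration, reported as log P, with the mean ± range of 6-10 independent experiments.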

The species entered for another data set is Mus musculus. Kind of data set: Median survival time of treated mice with respect to untreated controls. The format is functional, organism-based. In short, it runs like this:
(§1)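 P388 murine leukemia model in female DBA/2 mice given 10^6 cells on day 0. A single treatment was given on day 1 with the platinum complex freshly dissolved in 0.4% Klucel. T/C is the median survival time of treated mice relative to untreated controls.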

The test system of a further data set is P388. Kind of data set: Optimal dose evaluated for antitumor activity against P388 murine leukemia cells in female DBA/2 mice. The following applies: Mus musculus. The data set is classed as functional, cell-based. In a few lines:
as §1

One may read the logP as the decadic logarithm of the partition coefficient of the neutral form, usually between octanol and water. Read a low logP as lower lipophilicity. By T/C is commonly meant the ratio of treated to control.

Consider “cis-di-cycloheptylamino,di-nitrate platinum (II) [listing 1 of 2 here]”, for which the logP in data set [1] was -0.35.

In data set [1], “cis-di-pyridinium (4-methanol),di-nitrate platinum (II)” registered a logP of -2.13.

With “cis-di-cyclopentyleamino,di-nitrate platinum (II) [listing 1 of 2 here]”, the T/C in the data set listed under Mus musculus came to 193%. Moreover, the Optimal dose in the data set with P388 came to 51 µmol/kg.

Substance “cis-di-amonium, di-nitarte platinum (II) [listing 1 of 2 here]” came in with a T/C in the data set filed under Mus musculus of 123%. This substance also registered an Optimal dose in the data set with P388 of 3.5 µmol/kg.

In the case of “cis-di-pyridinium (4-diaminomethane),di-nitrate platinum (II) [listing 1 of 2 here]”, the T/C in the data set listed under Mus musculus was found to be 110%. In the data set with P388, this substance gave an Optimal dose of 495 µmol/kg.

On to “cis-di-methylamino,di-chloro platinum (II) [listing 1 of 2 here]”, for which, in the data set filed under Mus musculus, the T/C stood at 175%. In the data set on P388, this substance displayed an Optimal dose of 76 µmol/kg.

CISPLATIN [listing 1 of 2 here]: the logP in data set [1] is reported as -2.19.

For the substance “cis-di-methylamino,di-chloro platinum (II) [listing 2 of 2 here]”, the logP in data set [1] is -1.68.

In turn, “cis-di-cyclopentylamino, dichloro platinum (II) [listing 1 of 2 here]” yielded a logP in data set [1] of 0.81.

As to “cis-di-cyclohexylamino,di-nitrate platinum (II) [listing 1 of 2 here]”, in the data set listed under Mus musculus, the T/C is 173%. In the data set on P388, the Optimal dose was determined as 97 µmol/kg.

With “cis-di-cyclobutyleamino,di-chloro platinum (II) [listing 1 of 2 here]”, the logP in data set [1] is given as 0.36.

Substance “cis-di-pyridinium,dinitrate platinum (II) [listing 1 of 2 here]” returned a T/C in the data set listed under Mus musculus of 125%. For the same substance, in the data set on P388, the Optimal dose came to 105 µmol/kg.

The substance “cis-di-pyridinium (4-acetyle),di-nitrate platinum (II)” registered a logP in data set [1] of -1.41.

In data set [1], “cis-di-pyridinium (4-diaminomethane),di-nitrate platinum (II) [listing 2 of 2 here]” returned a logP of -0.83.

For the substance “cis-di-pyridinium,dinitrate platinum (II) [listing 2 of 2 here]”, the logP in data set [1] was -1.59.

In turn, “cis-di-cyclopentyleamino,di-nitrate platinum (II) [listing 2 of 2 here]” registered a logP in data set [1] of -1.14.

On to “cis-di-cyclohexylamino,di-nitrate platinum (II) [listing 2 of 2 here]”, for which, in data set [1], the logP is -0.91.

On to “cis-di-pyridinium (4-chloro),di-nitrate platinum (II) [listing 1 of 2 here]”, for which the T/C in the data set listed under Mus musculus came to 130%. This substance also gave an Optimal dose in the data set with P388 of 183 µmol/kg.

CISPLATIN [listing 2 of 2 here] returned a T/C in the data set listed under Mus musculus of 200%. Besides, in the data set on P388, the Optimal dose amounted to 27 µmol/kg.

The substance “cis-di-methylamino, di-nitrate platinum (II) [listing 1 of 2 here]” gave a T/C in the data set filed under Mus musculus of 161%. In the data set on P388, this substance showed an Optimal dose of 26 µmol/kg.

With “cis-di-cycloheptylamino,di-nitrate platinum (II) [listing 2 of 2 here]”, in the data set filed under Mus musculus, the T/C is 133%. The substance further showed an Optimal dose with P388 of 92 µmol/kg.

Regarding “cis-di-isopropyleamino,dichloro platinum (II)”, the logP in data set [1] is -0.32.

The substance “cis-di-methylamino, di-nitrate platinum (II) [listing 2 of 2 here]” yielded a logP in data set [1] of -3.28.

On to “cis-di-cyclobutyleamino,di-chloro platinum (II) [listing 2 of 2 here]”, for which the T/C in the data set filed under Mus musculus turned out to be 199%. Moreover, the Optimal dose with P388 was 147 µmol/kg.

In the case of “cis-di-pyridinium (4-chloro),di-nitrate platinum (II) [listing 2 of 2 here]”, in data set [1], the logP is on record as -1.06.

Turning to “cis-di-cyclopentylamino, dichloro platinum (II) [listing 2 of 2 here]”, the T/C in the data set filed under Mus musculus amounted to 172%. The Optimal dose in the data set on P388 amounted to 572 µmol/kg.

Substance “cis-di-amonium, di-nitarte platinum (II) [listing 2 of 2 here]” returned a logP in data set [1] of -3.36.
